ChEMBL document CHEMBL1142240, “Lissoclibadins 4-7, polysulfur aromatic alkaloids from the Indonesian ascidian Lissoclinum cf. badium” (J Nat Prod, 2007)
The source made the active and inactive calls. No cut-off for these calls is given here.

How the values were obtained:
[1] = tested on: Mucor hiemalis; assay: Antimicrobial activity against Mucor hiemalis IAM 6088 at 20 ug/disk; type: functional; settings: read-out: IZ
[2] = tested on: Saccharomyces cerevisiae; assay: Antimicrobial activity against Saccharomyces cerevisiae IAM 1438T at 50 ug/disk; type: functional; settings: read-out: IZ
[3] = tested on: Mucor hiemalis; assay: Antimicrobial activity against Mucor hiemalis IAM 6088 at 50 ug/disk; type: functional; settings: for zone of inhibition at 50 µg/disc: read-out: IZ
[4] = Inhibition of colony formation in Chinese hamster V79 cells; type: functional, cell-based; settings: Cricetulus griseus
Procedure, shortened: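 Compound added in DMSO at 0.01–10 μM, then 4 further days of incubation. Colonies counted; relative plating efficiency taken as colony number in sample dish over control dish; EC50 derived.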

[5] = tested on: Escherichia coli; assay: Antimicrobial activity against Escherichia coli IAM 12119T at 20 ug/disk; type: functional; settings: read-out: IZ
[6] = tested on: Escherichia coli; assay: Antimicrobial activity against Escherichia coli IAM 12119T at 50 ug/disk; type: functional; settings: read-out: IZ
[7] = tested on: Staphylococcus aureus; assay: Antimicrobial activity against Staphylococcus aureus IAM 12544T at 50 ug/disk; type: functional; settings: read-out: IZ
[8] = tested on: Saccharomyces cerevisiae; assay: Antimicrobial activity against Saccharomyces cerevisiae IAM 1438T at 20 ug/disk; type: functional; settings: read-out: IZ
[9] = tested on: Staphylococcus aureus; assay: Antimicrobial activity against Staphylococcus aureus IAM 12544T at 20 ug/disk; type: functional; settings: read-out: IZ

With COc1c(OC)c2c(c(CCN(C)C)c1SC)SSS2 as the compound, how does the zone of inhibition at 20 µg/disc [1] read?
The zone of inhibition at 20 µg/disc was 17.4 mm.

And the zone of inhibition at 50 µg/disc [2]?
The zone of inhibition at 50 µg/disc was 11.8 mm.

What about the zone of inhibition at 50 µg/disc [3] of the same compound?
Its zone of inhibition at 50 µg/disc is 23 mm.

What about the EC50 [4] of the same compound?
Its EC50 is 190 nM.

And the zone of inhibition at 20 µg/disc [5]?
Its zone of inhibition at 20 µg/disc is 14.4 mm.

What about the zone of inhibition at 50 µg/disc [6] of the same compound?
Its zone of inhibition at 50 µg/disc is 17.8 mm.

What about the zone of inhibition at 50 µg/disc [7] of the same compound?
The zone of inhibition at 50 µg/disc was 10.3 mm.

For COc1c(OC)c2c(c(CCN(C)C)c1SC)SSSSS2, which zone of inhibition at 20 µg/disc [1] is on record?
The zone of inhibition at 20 µg/disc was 19.6 mm.

What about the zone of inhibition at 50 µg/disc [2] of the same compound?
The zone of inhibition at 50 µg/disc was 15.2 mm.

What about the zone of inhibition at 50 µg/disc [3] of the same compound?
Its zone of inhibition at 50 µg/disc is 26.2 mm.

What about the zone of inhibition at 20 µg/disc [8] of the same compound?
Its zone of inhibition at 20 µg/disc is 10.5 mm.

And the EC50 [4]?
Its EC50 is 150 nM.

And the zone of inhibition at 20 µg/disc [5]?
Its zone of inhibition at 20 µg/disc is 13.1 mm.

What about the zone of inhibition at 50 µg/disc [6] of the same compound?
Its zone of inhibition at 50 µg/disc is 17.1 mm.

What about the zone of inhibition at 50 µg/disc [7] of the same compound?
Its zone of inhibition at 50 µg/disc is 14.2 mm.

With COc1c(OC)c2c(c(CCN(C)C)c1SC)SSc1c(CCN(C)C)c(SC)c(OC)c(OC)c1Sc1c(OC)c(OC)c(SC)c(CCN(C)C)c1S2 [LISSOCLIBADIN 1] as the compound, how does the EC50 [4] read?
The EC50 was 200 nM.

Which results are given for COc1c(SC)c(CCN(C)C)c2sc3c(OC)c(OC)c(SC)c(CCN(C)C)c3ssc2c1OC [LISSOCLIBADIN 2]?
zone of inhibition at 50 µg/disc [3]: 13.8 mm; EC50 [4]: 80 nM

With COc1c(OC)c2c(c(CCN(C)C)c1SC)Sc1c(OC)c(OC)c(SC)c(CCN(C)C)c1S2 [LISSOCLIBADIN 3] as the compound, how does the EC50 [4] read?
Its EC50 is 340 nM.

Which zone of inhibition at 20 µg/disc [9] does the source give for COc1cc(CCN(C)C)c2sc3c(O)c(OC)cc(CCN(C)C)c3ssc2c1O [LISSOCLIBADIN 4] here?
Its zone of inhibition at 20 µg/disc is 10.8 mm.

And the Activity [3]?
Its Activity is “inactive”.

And the EC50 [4]?
The EC50 was 710 nM.

What about the zone of inhibition at 50 µg/disc [6] of the same compound?
Its zone of inhibition at 50 µg/disc is 15.7 mm.

And the zone of inhibition at 50 µg/disc [7]?
The zone of inhibition at 50 µg/disc was 13.1 mm.

With COc1cc(CCN(C)C)c2sc3c(OC)c(OC)c(SC)c(CCN(C)C)c3ssc2c1O [LISSOCLIBADIN 5] as the compound, how does the zone of inhibition at 20 µg/disc [9] read?
Its zone of inhibition at 20 µg/disc is 9 mm.

And the zone of inhibition at 50 µg/disc [2]?
The zone of inhibition at 50 µg/disc was 6.2 mm.

What about the EC50 [4] of the same compound?
The EC50 was 60 nM.

What about the zone of inhibition at 50 µg/disc [6] of the same compound?
Its zone of inhibition at 50 µg/disc is 11.6 mm.

What about the zone of inhibition at 50 µg/disc [7] of the same compound?
The zone of inhibition at 50 µg/disc was 15.8 mm.

Which results are given for COc1cc(CCN(C)C)c2c(c1O)Sc1c(CCN(C)C)c(SC)c(OC)c(OC)c1S2 [LISSOCLIBADIN 6]?
zone of inhibition at 20 µg/disc [9]: 10 mm; zone of inhibition at 50 µg/disc [2]: 7.8 mm; EC50 [4]: 60 nM; zone of inhibition at 50 µg/disc [6]: 10.8 mm; zone of inhibition at 50 µg/disc [7]: 13.8 mm

With COc1cc(CCN(C)C)c2c(c1O)SSc1c(CCN(C)C)cc(OC)c(O)c1SS2 [LISSOCLIBADIN 7] as the compound, how does the zone of inhibition at 20 µg/disc [9] read?
Its zone of inhibition at 20 µg/disc is 9.4 mm.

And the zone of inhibition at 50 µg/disc [2]?
Its zone of inhibition at 50 µg/disc is 16.8 mm.

And the EC50 [4]?
Its EC50 is 170 nM.

And the zone of inhibition at 50 µg/disc [6]?
The zone of inhibition at 50 µg/disc was 9.9 mm.

What about the zone of inhibition at 50 µg/disc [7] of the same compound?
Its zone of inhibition at 50 µg/disc is 13.1 mm.

For COc1c(OC)c2c(c(CCN(C)C)c1SC)Sc1c(CCN(C)C)c(SC)c(OC)c(OC)c1S2 [LISSOCLINOTOXIN E], which EC50 [4] is on record?
The EC50 was 270 nM.

Which results are given for COc1c(SC)c(CCN(C)C)c2sc3c(CCN(C)C)c(SC)c(OC)c(OC)c3ssc2c1OC [LISSOCLINOTOXIN F]?
zone of inhibition at 20 µg/disc [1]: 10.5 mm; zone of inhibition at 50 µg/disc [3]: 18 mm; EC50 [4]: 280 nM
